Measured values published in ChEMBL document CHEMBL3112570, “Design, synthesis, and evaluation of pyrrolo[2,1-f][1,2,4]triazine derivatives as novel hedgehog signaling pathway inhibitors” (Bioorg Med Chem, 2014).

What was measured:
[1] = Inhibition of hedgehog signaling pathway in mouse NIH/3T3 cells after 48 hrs by Gli-luciferase reporter gene assay; assay type: cell-based; settings: NIH3T3, 48 h
Method in brief: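 NIH3T3 cells stably carrying a Gli-luciferase reporter, kept in DMEM + 10% FBS with puromycin. Seeded at 2 × 10⁴ cells/well and cultured overnight at 37 °C, 5% CO₂. Compounds added as an 8-point series (0.05–300 nM) in medium with 0.5% FBS plus Sonic Hedgehog agonist 0.7 µg/mL, n = 4 wells per concentration, 48 h. […] Lysates read by dual-luciferase.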

[2] = Apparent volume of distribution in Sprague-Dawley rat at 1 mg/kg, iv by LC/MS/MS analysis; assay type: ADME, organism-based; parameters: dose 1 mg/kg, route intravenous; settings: in vivo, read-out: Vz
Method in brief: (§1)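 Sprague-Dawley rats dosed iv at 1 mg/kg (n = 3). Blood samples were centrifuged at 4000 rpm for 5 min at 4 °C to give plasma. PK parameters were derived from plasma concentration-time data by noncompartmental analysis.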

[3] = Cmax in Sprague-Dawley rat at 1 mg/kg, iv by LC/MS/MS analysis; assay type: ADME, organism-based; parameters: dose 1 mg/kg, route intravenous; settings: in vivo; method in brief: as §1
[4] = AUC in Sprague-Dawley rat at 1 mg/kg, iv by LC/MS/MS analysis; assay type: ADME, organism-based; parameters: dose 1 mg/kg, route intravenous; settings: plasma; method in brief: as §1
[5] = Elimination half life in Sprague-Dawley rat at 1 mg/kg, iv by LC/MS/MS analysis; assay type: ADME, organism-based; parameters: dose 1 mg/kg, route intravenous; settings: in vivo, read-out: beta t1/2 (converted); method in brief: as §1
[6] = Mean residence time (0 to t) in Sprague-Dawley rat at 1 mg/kg, iv by LC/MS/MS analysis; assay type: ADME, organism-based; parameters: dose 1 mg/kg, route intravenous; settings: in vivo; method in brief: as §1
[7] = Clearance in Sprague-Dawley rat at 1 mg/kg, iv by LC/MS/MS analysis; assay type: ADME, organism-based; parameters: dose 1 mg/kg, route intravenous; settings: in vivo; method in brief: as §1

| SMILES | IC50 [1] [nM] | Vd [2] [L/kg] | Cmax [3] [ng/mL] | AUC [4] [ng·h/mL] | half-life [5] [h] | MRT last [6] [h] | clearance [7] [mL/min/kg] |
| --- | --- | --- | --- | --- | --- | --- | --- |
| Cc1ccc(CN2CCOCC2)cc1NC(=O)c1ccc(Nc2nc(-c3ccccn3)c3cccn3n2)c(F)c1 | 0.73 |  |  |  |  |  |  |
| Cc1ccc(CN2CCCCC2)cc1NC(=O)c1ccc(Nc2nc(-c3cnn(C)c3)c3cccn3n2)cc1 | 11.1 |  |  |  |  |  |  |
| CS(=O)(=O)c1ccc(C(=O)Nc2ccc(Cl)c(-c3ccccn3)c2)c(Cl)c1 [VISMODEGIB] | 7.2 |  | 1250 | 2460 | 1.64 | 2.23 | 6.77 |
| Cc1ccc(CN2CCOCC2)cc1NC(=O)c1ccc(Nc2nc(-c3ccccn3)c3cccn3n2)cc1 | 0.97 | 2.85 | 637 | 764 | 1.51 | 1.64 | 22 |
| Cc1ccc(CN2CCCC2)cc1NC(=O)c1ccc(Nc2nc(-c3cnn(C)c3)c3cccn3n2)cc1 | 12.3 |  |  |  |  |  |  |
| O=C(Nc1cccc(CN2CCOCC2)c1)c1ccc(Nc2nc(-c3ccc(OC(F)(F)F)cc3)c3cccn3n2)cn1 | 8.8 |  |  |  |  |  |  |
| Cc1ccc(CN2CCOCC2)cc1NC(=O)c1ccc(Nc2nc(-c3ccc(OC(F)(F)F)cc3)c3cccn3n2)cn1 | 1.1 | 5.97 | 4190 | 1940 | 8.34 | 3.49 | 8.38 |
| Cc1ccc(CN2CCOCC2)cc1NC(=O)c1ccc(Nc2nc(-c3cnn(C)c3)c3cccn3n2)cc1 | 1.2 | 2.19 | 1070 | 791 | 1.23 | 1.31 | 21.1 |
| Cc1ccc(CN2CCOCC2)cc1NC(=O)c1ccc(Nc2nc(-c3cccnc3)c3cccn3n2)cc1 | 1.6 |  |  |  |  |  |  |
| Cc1ccc(CN2CCOCC2)cc1NC(=O)c1ccc(Nc2nc(-c3ccccc3)c3cccn3n2)cc1 | 1.5 |  |  |  |  |  |  |
| Cc1ccc(CN2CCN(C)CC2)cc1NC(=O)c1ccc(Nc2nc(-c3cnn(C)c3)c3cccn3n2)cc1 | 7.5 |  |  |  |  |  |  |
| Cc1ccc(CN2CCCCC2)cc1NC(=O)c1ccc(Nc2nc(-c3ccc(OC(F)(F)F)cc3)c3cccn3n2)cc1 | 0.62 |  |  |  |  |  |  |
| Cc1ccc(CN2CCOCC2)cc1NC(=O)c1ccc(Nc2nc(-c3ccccn3)c3cccn3n2)cn1 | 1.1 |  |  |  |  |  |  |

The remaining lines, values ahead:

| IC50 [1] [nM] | Vd [2] [L/kg] | Cmax [3] [ng/mL] | AUC [4] [ng·h/mL] | half-life [5] [h] | MRT last [6] [h] | clearance [7] [mL/min/kg] | SMILES |
| --- | --- | --- | --- | --- | --- | --- | --- |
| 1.7 |  |  |  |  |  |  | Cc1ccc(CN2CCCC2)cc1NC(=O)c1ccc(Nc2nc(-c3ccc(OC(F)(F)F)cc3)c3cccn3n2)cc1 |
| 1.6 | 12.6 | 2440 | 1430 | 15.2 | 4.68 | 9.66 | Cc1cccc(C)c1NC(=O)c1ccc(Nc2nc(-c3ccc(OC(F)(F)F)cc3)c3cccn3n2)cc1 |
| 0.83 | 5.23 | 2720 | 2230 | 8.86 | 4.83 | 6.9 | Cc1ccc(CN2CCOCC2)cc1NC(=O)c1ccc(Nc2nc(-c3ccc(OC(F)(F)F)cc3)c3cccn3n2)cc1 |
| 1.6 |  |  |  |  |  |  | Cc1cccc(C)c1NC(=O)c1ccc(Nc2nc(C)c(C)c(-c3ccc(OC(F)(F)F)cc3)n2)cc1 |
| 5.3 |  |  |  |  |  |  | CCc1cnc(Nc2ccc(C(=O)Nc3c(C)cccc3C)cc2)nc1-c1ccc(OC(F)(F)F)cc1 |
| 1.7 |  |  |  |  |  |  | Cc1ccc(CN2CCN(C)CC2)cc1NC(=O)c1ccc(Nc2nc(-c3ccc(OC(F)(F)F)cc3)c3cccn3n2)cc1 |
| 1.4 |  |  |  |  |  |  | Cc1cc(-c2ccc(OC(F)(F)F)cc2)nc(Nc2ccc(C(=O)Nc3c(C)cccc3C)cc2)n1 |
| 0.8 |  |  |  |  |  |  | CCCc1cc(-c2ccc(OC(F)(F)F)cc2)nc(Nc2ccc(C(=O)Nc3c(C)cccc3C)cc2)n1 |
